In the library only some 2.3% were active in any assay of this set; here they are far more common.
RBBP9 inhibitor: human RBBP9 hydrolase inhibition; O75884; recombinant RBBP9, FP-Rh probe fluorescence polarization; inhibition, % at 7.94 µM; 0.2% of 220,000 active;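 active = inhibition above the campaign mean of all tested compounds plus 3 SD, cut at about 14% in these data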;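 also: plate controls were DMSO wells with RBBP9 for no effect and wells lacking RBBP9 protein for full effect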
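Test system: recombinant human RBBP9; Timing: 30 min then 45 min, 25 °C; Detection: fluorescence polarization; Control set: RBBP9 with DMSO as uninhibited control, no-protein wells as full inhibition; Compound dosing: one concentration, 7.94 µM nominal, 0.794% DMSO; Probe or stimulus: FP-Rh activity-based probe, 375 nM before mixing.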
PME-1 primary: PME-1 (human) inhibition; Q9Y570; recombinant PME-1, FP-Rh probe fluorescence polarization; AID 2130; 0.53% of 320,000 active; inhibition, % at 5.9 µM;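 active = inhibition above the campaign mean of all compounds plus 3 SD, cut at about 26% in these data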;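 also: competitive labeling of PME-1 active site by serine hydrolase directed probe; 0% = PME-1 with DMSO and 100% = wells lacking PME-1 enzyme; inhibitors block probe labeling so polarization falls and inhibition rises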
Target sequence (Q9Y570 whole entry, looked up): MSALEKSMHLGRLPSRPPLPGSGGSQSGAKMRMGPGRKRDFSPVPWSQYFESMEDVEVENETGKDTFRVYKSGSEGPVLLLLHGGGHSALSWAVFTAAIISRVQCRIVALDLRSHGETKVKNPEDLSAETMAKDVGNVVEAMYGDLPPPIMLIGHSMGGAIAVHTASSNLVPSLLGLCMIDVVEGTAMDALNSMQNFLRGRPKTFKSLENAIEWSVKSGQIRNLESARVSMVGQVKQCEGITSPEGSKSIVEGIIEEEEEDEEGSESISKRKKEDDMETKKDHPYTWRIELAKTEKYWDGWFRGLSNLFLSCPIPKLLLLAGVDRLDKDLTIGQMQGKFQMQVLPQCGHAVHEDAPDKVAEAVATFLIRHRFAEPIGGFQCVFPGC
PAD4 inh: blocks human protein arginine deiminase 4; Q9UM07; recombinant PAD4, RCA probe fluorescence polarization; inhibition, % at 6.36 µM; 0.41% of 330,000 active; AID 485272;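 active = percent inhibition above a cutoff equal to the mean of all tested compounds plus 3 SD, cut at about 15% in these data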;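 also: 0% = PAD4 with RCA probe and DMSO and 100% = probe without PAD4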
PRMT1 FP inh: PRMT1 (human) inhibition, primary screen. Q99873. recombinant PRMT1, activity-based probe fluorescence polarization. inhibition, % at 2.79 µM. 1.3% of 370,000 active;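 active = inhibition above about 21% made by adding two undisclosed values, limit read from the data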
Fam108B counter: counter-screen for RBBP9 inhibitors: inhibitors of mouse Fam108B; inhibition, % at 9.51 µM; recombinant Fam108B, FP-Rh probe fluorescence polarization; 0.33% of 300,000 active;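 active = inhibition above the screen mean inhibition plus 3 SD, computed separately per campaign, cut at about 18% in these data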;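 also: inhibitors lower polarization as less probe binds the enzyme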
GSTO1 inh: GSTO1 inhibition, counter-screen for RBBP9 inhibitors; P78417; 1.1% of 300,000 active; recombinant GSTO1, activity-based probe fluorescence polarization; inhibition, % at 5.96 µM; AID 1974;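 active = inhibition above the campaign mean inhibition plus 3 SD, cut at about 35% in these data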;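 also: 0% = GSTO1-1 with DMSO and 100% = wells lacking GSTO1-1 enzyme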
Target sequence (P78417 whole entry, looked up): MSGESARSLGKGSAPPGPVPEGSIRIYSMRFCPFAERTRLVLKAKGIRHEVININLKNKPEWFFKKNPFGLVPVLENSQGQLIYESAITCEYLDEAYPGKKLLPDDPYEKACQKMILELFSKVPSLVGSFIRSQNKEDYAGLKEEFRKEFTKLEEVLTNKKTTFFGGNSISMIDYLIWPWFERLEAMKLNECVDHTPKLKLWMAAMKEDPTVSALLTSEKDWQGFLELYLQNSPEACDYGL
GSTO1 confirm: confirmation of human GSTO1 inhibitors | 54% of 2,400 active | recombinant GSTO1, probe fluorescence polarization | inhibition, % at 5.96 µM | shares compounds with GSTO1 inh;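 active = inhibition above the primary screen's cutoff, its mean inhibition plus 3 SD, cut at about 35% in these data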;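 also: loss of polarization as inhibitors block binding of rhodamine sulfonate ester activity probe; 0% = GSTO1 with DMSO and 100% = wells lacking GSTO1 enzyme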
GSTO1 recomb ABPP: GSTO1 (human) inhibition by gel ABPP; shares compounds with GSTO1 inh; recombinant GSTO1, gel ABPP SE-Rh probe fluorescence; inhibition, % at 1 µM; 30% of 130 active; AID 463110;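 active = inhibition of the enzyme GSTO1 above about 75%, limit read from the data; inactive = inhibition below that limit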
Starred values were filed as active, the others as inactive; / = no result given.

SMILES	RBBP9 inhibitor	PME-1 primary	PAD4 inh	PRMT1 FP inh	Fam108B counter	GSTO1 inh	GSTO1 confirm	others
COCCn1c(SC2CCOC2=O)nc2ccccc2c1=O (centres undefined)	-1	2	-5	2	2	8	/
CCOc1cccc(CNc2ccc(O)cc2)c1OCc1ccc(Cl)cc1Cl	-6	23	-3	15	17	78*	10
Cc1ccc(S(=O)(=O)N2CCN(CC(=O)N/N=C\c3ccc(O)c(O)c3)CC2)cc1	-7	1	2	6	-4	46*	3
Cc1onc(-c2c(F)cccc2Cl)c1C(=O)NCc1ccc(S(N)(=O)=O)cc1	/	-2	-1	2	/	/	/
CC(=O)c1c(C)oc2c1C(=O)c1ccccc1C2=O	-3	-12	-19	-3	2	46*	56*
CC(c1ccccc1)N(C)CC(=O)NC(=O)NCCC1=CCCCC1 (centres undefined)	/	4	3	-4	/	/	/
CCNc1ccc(Br)cc(C(=O)/C=C/c2ccc(Cl)cc2Cl)c1=O	4	23	-3	27*	1	43*	7
Nc1scc2c(C(=O)N/N=C/c3ccc(Cl)cc3)nn(-c3ccccc3)c(=O)c12	-7	21	-2	22*	15	45*	1
c1ccc(CCCOCCC2CO2)cc1 (centres undefined)	/	-4	1	/	0	96*	94*	GSTO1 recomb ABPP=60
CCn1cc(/C=C(\NC(=O)c2ccc(OC)c(OC)c2)C(=O)N2CCOCC2)c2ccccc21	/	3	5	1	-2	6	/
CNc1ccc(Br)cc(C(=O)/C=C/c2cc(OC)ccc2OC)c1=O	11	18	-1	26*	8	40*	13
Cc1ccc(C(=O)N/C(=C/c2ccco2)C(=O)Nc2cccc(C(=O)O)c2)cc1	/	-15	0	16	-2	3	/
COC(=O)CCC(=O)OC1(C)C(=O)C=C2C=C(C3CC3)N(C(CO)CO)C=C2C1=O (centres undefined)	/	-3	-5	0	2	23	/
CC1(S(=O)(=O)O)CC(=O)c2ccccc2C1=O (centres undefined)	/	8	0	-2	8	74*	74*
Cc1ccc(-c2csc3ncnc(N4CCN(c5ccccc5O)CC4)c23)cc1	/	-10	-10	-1	-10	-3	/
CCN1C(=O)C2(C(C#N)=C(N)Oc3c2c(C)nn3-c2ccccc2)c2ccccc21 (centres undefined)	0	4	-4	/	3	39*	10
Nc1ccc2nn(-c3ccc(F)cc3)nc2c1	/	-3	-4	2	2	43*	48*
CC(NC(=O)COC(=O)c1ccc(OCC2CCCO2)cc1)c1ccccc1Cl (centres undefined)	/	2	1	-3	/	/	/
CCNc1nc(NCC)nc(N/N=C/c2ccc(O)c(O)c2)n1	2	-7	-1	-1	1	38*	1
Cc1cc2cc(C#N)c(N3CCN(S(C)(=O)=O)CC3)nc2cc1C	5	5	-7	-1	1	-3	/
Cc1ccc(S(=O)(=O)N(CC2CO2)c2cc(Cl)ccc2Cl)cc1 (centres undefined)	/	-1	0	0	2	85*	91*	GSTO1 recomb ABPP=0
O=[N+]([O-])c1cccc(N(CC2CO2)S(=O)(=O)c2ccccc2)c1 (centres undefined)	/	-3	-2	-2	-2	101*	98*	GSTO1 recomb ABPP=50
NNC(=O)C1CC(O)CN1S(=O)(=O)c1ccc2ccccc2c1 (centres undefined)	/	-1	0	2	/	/	/
COc1ccc(Cc2c(-c3ccco3)nc3c(C)cc(Br)cn23)c(C)c1	/	/	/	7	/	/	/
C[C@H](CO)N1C[C@H](C)[C@@H](CN(C)C)Oc2c(NS(=O)(=O)c3cn(C)cn3)cccc2C1=O	/	/	-3	-1	/	/	/
SMILES	RBBP9 inhibitor	PME-1 primary	PAD4 inh	PRMT1 FP inh	Fam108B counter	GSTO1 inh	GSTO1 confirm	others
Oc1ccc(/C=N/N=C(c2ccccc2)c2ccccc2)c(O)c1O	0	22	-1	12	12	54*	3
Cc1cc(C(=O)CCl)c(C)n1-c1cccc([N+](=O)[O-])c1	-6	22	2	3	1	96*	94*
O=C(O)CCC(NC(=O)c1ccc(Cl)cc1)C(=O)O (centres undefined)	-6	-3	-3	-1	-1	-1	/
Cc1ccc(S(=O)(=O)C(C#N)c2nc3ccccc3nc2N2CCCC2)cc1 (centres undefined)	-4	22	-11	58*	13	51*	13
Cc1c(NC(=O)C(C)OC(=O)c2ccc([N+](=O)[O-])s2)c(=O)n(-c2ccccc2)n1C (centres undefined)	-2	4	-10	6	7	44*	13
CCC(=O)N=c1ccn(C2=Nc3ccccc3NC2=C(C#N)C#N)cc1	-3	-7	-4	2	1	63*	21
CC(Oc1cc2oc(=O)c3c(c2cc1Cl)CCCC3)C(=O)NCc1ccccn1 (centres undefined)	/	-3	1	5	3	1	/
CCc1ccccc1N=C1S/C(=C/c2ccccc2OCC(=O)N2CCOCC2)C(=O)N1C	-3	2	-6	1	0	-3	/
CC(=O)Oc1cc(OC(C)=O)c2c(C)cc(=O)oc2c1	-9	2	2	-2	11	53*	6
COc1cc(F)cc(-c2ccc3c(c2)c(C#Cc2ccsc2)c(-c2cc(OC)cc(OC)c2)n3C)c1	/	/	-1	0	/	/	/
CN1C(=O)/C(=C/c2cccc([N+](=O)[O-])c2)C(=O)N1c1ccccc1	/	-2	-2	10	5	19	/
C=CCN1C=C2C(=O)C(C)(OC(=O)C3CCCC3)C(=O)C=C2C=C1c1ccsc1 (centres undefined)	/	0	-2	17	5	41*	5
O=C(CNC(=O)c1cccc([N+](=O)[O-])c1)OCCCC(=O)c1ccc(F)cc1	/	/	2	2	/	/	/
Cn1c(=O)c2ccccc2n2c(CCl)nnc12	/	-5	3	2	-3	80*	86*	GSTO1 recomb ABPP=49
O=C1c2ccccc2C(=O)c2c1oc(C(F)(F)F)c2C(=O)c1ccccc1	-1	4	2	1	5	62*	71*
COc1ccc(NC(=S)NC(NC(=O)CCl)C(Cl)(Cl)Cl)c([N+](=O)[O-])c1 (centres undefined)	2	0	-4	/	-3	92*	97*
COC(=O)CC1C(=O)NC2CCCCC2N1C(=O)CCl (centres undefined)	9	-4	4	3	1	54*	79*
COC(=O)CSc1ncnc2c1sc1nc(-c3ccco3)c3c(c12)CC(C)(C)OC3	-4	4	-1	/	1	6	/
Cc1ccc(-c2cc(C(F)F)nc(NCc3cccnc3)n2)cc1	-6	-1	-1	3	-2	-6	/
CCCn1c(N)c(C(=O)CN(C)CC(=O)Nc2cccc(F)c2)c(=O)[nH]c1=O	/	2	-2	4	/	/	/
